Test results taken from ChEMBL document CHEMBL4823327, “New Selective Inhibitors of ERG Positive Prostate Cancer: ERGi-USU-6 Salt Derivatives” (ACS Med Chem Lett, 2021).
pIC50: −log10 of the molar value. Calls of active or inactive are those of the source. No cut-off for these calls is given here.

Assays:
[1] = tested on: VCaP; assay: Cytotoxicity against human VCaP cells assessed as inhibition of cell growth after 120 hrs by Cell Glow […] assay; type: functional, cell-based
[2] = biological target: Serine/threonine-protein kinase RIO2 (Homo sapiens) (UniProt Q9BVS4); assay: Inhibition of RIOK2 in HUVEC at 0.05 to 0.25 uM; details: dose 0.05-0.25 µM
Outline: (§1)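 HUVEC (ERG-positive normal primary endothelial cells) were treated at the same doses as VCaP cells, over a 0–0.25 μmol/L range. Read-outs were cell growth and endogenous ERG and RIOK2 protein levels.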

[3] = tested on: HUVEC; assay: Cytotoxicity against HUVEC assessed as inhibition of cell growth at 0.05 to 0.25 uM; type: cell-based; details: human, dose 0.05-0.25 µM; outline: as §1
[4] = Toxicity in athymic nude mouse assessed as tissue and vasculature damage at 200 mg/kg, ip administered twice a week for 4 weeks; type: organism-based; details: in vivo, 672 h
Outline: (§2)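 Athymic nude mice were split into five dose groups of 5 animals each: vehicle (90% PEG + 10% DMSO), 50, 100, 150 or 200 mg/kg in the same vehicle, given by injection. Survival and body weight were monitored through the study, with gross examination of major organs and the injection site. MTD was taken as the highest dose at which all animals survived.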

[5] = Toxicity in ip dose athymic nude mouse assessed as maximum tolerated dose administered twice a week for 4 weeks; type: organism-based; details: in vivo; outline: as §2
[6] = Toxicity in athymic nude mouse assessed as body weight loss at 200 mg/kg, ip administered twice a week for 4 weeks; type: organism-based; details: in vivo, 672 h; outline: as §2
[7] = Toxicity in athymic nude mouse assessed as health deterioration at 100 mg/kg, ip administered twice a week for 4 weeks; type: organism-based; details: in vivo, 672 h; outline: as §2
[8] = Toxicity in athymic nude mouse assessed as localized inflammation at 200 mg/kg, ip administered twice a week for 4 weeks; type: organism-based; details: in vivo, 672 h; outline: as §2

Chain of Serine/threonine-protein kinase RIO2 (Homo sapiens) (Q9BVS4 whole entry, looked up): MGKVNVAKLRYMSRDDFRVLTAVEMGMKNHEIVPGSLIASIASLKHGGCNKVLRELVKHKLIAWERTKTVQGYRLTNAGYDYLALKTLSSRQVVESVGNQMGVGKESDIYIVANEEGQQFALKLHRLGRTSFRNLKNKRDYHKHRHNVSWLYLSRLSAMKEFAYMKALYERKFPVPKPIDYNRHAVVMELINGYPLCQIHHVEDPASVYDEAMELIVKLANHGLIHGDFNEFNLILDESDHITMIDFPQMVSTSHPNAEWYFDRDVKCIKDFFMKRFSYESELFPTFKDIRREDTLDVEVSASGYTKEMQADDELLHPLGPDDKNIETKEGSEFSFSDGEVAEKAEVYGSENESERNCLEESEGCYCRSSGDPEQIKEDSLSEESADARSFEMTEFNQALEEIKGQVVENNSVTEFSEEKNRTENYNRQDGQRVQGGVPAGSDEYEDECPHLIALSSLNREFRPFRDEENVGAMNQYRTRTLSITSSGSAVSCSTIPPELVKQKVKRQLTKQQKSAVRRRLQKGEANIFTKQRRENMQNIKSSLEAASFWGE

SMILES: CN(C)c1ccc(/N=N/c2ccccn2)c(O)c1 [listing 1 of 3 here]
- pIC50 ([1]; vcap): < 6.30

SMILES: CC(=O)C(=O)O.CN(C)c1ccc(/N=N/c2ccccn2)c(O)c1
- pIC50 ([1]; Homo sapiens, VCaP, 120 h): < 6.30

SMILES: CN(C)c1ccc(/N=N/c2ccccn2)c(O)c1 [listing 2 of 3 here]
- inhibition [2]: inactive

SMILES: CN(C)c1ccc(/N=N/c2ccccn2)c(O)c1.CS(=O)(=O)O
- pIC50 ([1]; vcap): 7.05
- Activity [3]: Non-Toxic

SMILES: CN(C)c1ccc(/N=N/c2ccccn2)c(O)c1 [listing 3 of 3 here]
- Activity [4]: Toxic
- MTD at 672 h [5]: 100 mg/kg
- Activity [6]: Toxic
- Activity [7]: Non-Toxic
- Activity [8]: Toxic

SMILES: Oc1ccc2ccccc2c1/N=N/c1nccs1
- pIC50 ([1]; Homo sapiens, VCaP, 120 h): 6.77
- MTD at 672 h [5]: 150 mg/kg
